Laboratory results: BindingDB's records for doi:10.1016/j.bmcl.2019.126908 (University of California Davis, 2020)

Target: T1, Bifunctional epoxide hydrolase 2 (Homo sapiens, UniProt P34913)
T1 sequence (P34913 whole entry): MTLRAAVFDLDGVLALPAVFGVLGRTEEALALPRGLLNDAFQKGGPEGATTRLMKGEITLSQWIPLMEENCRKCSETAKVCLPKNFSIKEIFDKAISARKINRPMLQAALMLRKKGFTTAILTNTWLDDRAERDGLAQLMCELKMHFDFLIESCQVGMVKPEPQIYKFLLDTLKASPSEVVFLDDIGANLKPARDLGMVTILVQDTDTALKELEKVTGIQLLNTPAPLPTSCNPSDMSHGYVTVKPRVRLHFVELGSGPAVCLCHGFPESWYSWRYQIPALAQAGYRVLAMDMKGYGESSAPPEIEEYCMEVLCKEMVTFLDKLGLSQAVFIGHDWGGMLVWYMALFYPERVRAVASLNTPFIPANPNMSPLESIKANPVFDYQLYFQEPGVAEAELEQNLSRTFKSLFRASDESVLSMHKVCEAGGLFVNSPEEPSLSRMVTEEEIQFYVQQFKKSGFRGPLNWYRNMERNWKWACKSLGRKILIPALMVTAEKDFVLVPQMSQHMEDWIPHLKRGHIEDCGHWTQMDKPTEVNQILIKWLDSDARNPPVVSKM
Test: Inhibition of human soluble epoxide hydrolase by kinetic fluorescent assay
In short: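 Kinetic fluorescent read-out; each value is the mean of three separate experiments.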

Row | SMILES | IC50 [nM]
1 | CC(NC(=O)Nc1ccccc1F)C12CC3CC(CC(C3)C1)C2 (configuration not stated) | 56
2 | O=C(Nc1ccc(C23CC4CC(CC(C4)C2)C3)cc1)Nc1ccccc1F | 94
